Measurements as given in paper PMC4607264 (Developmental and comparative immunology, 2014).
In brackets after ≈: the same amount, converted by molar mass.

Biological target: DlRBL (Dicentrarchus labrax rhamnose-binding lectin) (Dicentrarchus labrax, UniProt A0A8P4K6Y8)
Assay: inhibition of hemagglutination of rabbit erythrocytes by purified lectin
Format: biochemical
Conditions: TBS pH 7.4, 5 mM CaCl2; 1% rabbit erythrocytes
Procedure, shortened: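 Purified lectin (250 μg/ml stock, dialysed in TBS) was serially 2-fold diluted in TBS with 0.1% gelatin. Inhibitor series of monosaccharides, disaccharides and yeast mannan were used at decreasing concentrations starting from 100 mM. Rabbit erythrocytes were washed three times in PBS and suspended at 1% in TBS-gelatin, then added in equal volume. Agglutination was scored after 1 h at 37°C.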

Question: With `OC[C@H]1OC(O)[C@H](O)[C@@H](O)[C@H]1O` (stereo partly drawn) [D-galactose] as the compound, how does the “Minimum inhibitory concentration” value read?
Answer: 70.0 mM (≈ 12.6 mg/mL)
